Experimental data as given in ChEMBL document CHEMBL4196064, “Identification of Pyrazolo[3,4-e][1,4]thiazepin based CYP51 inhibitors as potential Chagas disease therapeutic alternative: In vitro and in vivo evaluation, binding mode prediction and SAR exploration” (Eur J Med Chem, 2018).
Values after ≈ are worked out from the molar mass of the structure shown. Active and inactive are the calls of the source. The calls are words filed in the database; no cut-off is given here.

Experiments:
Trypanosoma cruzi [1] = assay: Antitrypanosomal activity against Trypanosoma cruzi Tulahuen trypomastigote forms infected in mouse L929 cells assessed as reduction in infection level at 10 to 12 uM after 96 hrs by beta-galactosidase reporter gene assay relative to control; type: functional; design: scale not given: the % may be the effect or the level left
Outline: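 L929 cells infected 2 h with tissue culture-derived β-galactosidase-expressing Tulahuen trypomastigotes at 10:1 parasite/host cell ratio, rinsed, and held 48 h at 37℃. Single fixed concentration (10-12 µM) then applied, 96 h. Absorbance read at 570 nm; growth inhibition expressed relative to untreated cells. DMSO not above 0.6 %.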

[2] = Cytotoxicity against mouse L929 cells assessed as reduction in cell viability after 96 hrs by Alamarblue assay; type: cell-based; details: read-out: LC50
Outline: (§1)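 L929 fibroblasts (4x10^3 cells/well) in RPMI 1640 with 10% FBS, incubated at 37°C with increasing concentrations for 96 h. Viability was read with AlamarBlue (6 h incubation, absorbance at 600 nm) and confirmed by light microscopy.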

[3] = Selectivity index, ratio of LC50 for mouse L929 cells by Alamarblue assay to EC50 for Trypanosoma cruzi Tulahuen trypomastigote forms; type: toxicity; details: read-out: Selectivity Index
Trypanosoma cruzi [4] = assay: Antitrypanosomal activity against bloodstream trypomastigote stage of Trypanosoma cruzi Y measured after 2 hrs by light microscopic analysis; type: functional, organism-based
Outline: (§2)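 Y strain bloodstream trypomastigotes from heart puncture of infected mice, at 5x10⁶/mL in RPMI 1640 with 5% FBS. Incubated at 37℃ with 0–50 µM for 2 or 24 h. […] Mean ± SD.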

[5] = Selectivity index, ratio of LC50 for mouse L929 cells by light microscopic analysis to EC50 for Trypanosoma cruzi Tulahuen trypomastigote forms; type: toxicity; details: read-out: Selectivity Index
Trypanosoma cruzi [6] = assay: Antitrypanosomal activity against bloodstream trypomastigote stage of Trypanosoma cruzi Y measured after 24 hrs by light microscopic analysis; type: functional, organism-based; outline: as §2
[7] = Cytotoxicity against Swiss Webster mouse cardiac cells assessed as reduction in cell viability after 24 hrs by prestoblue assay; type: cell-based, Cardiac Muscle Cell; details: read-out: LC50
Outline: (§3)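 Primary cardiac cells from Swiss Webster mouse embryos, cultured at 37°C in DMEM with 5% FBS, CaCl2, glutamine and chick embryo extract. Uninfected cultures were exposed to increasing concentrations for 24 h. Viability was read with PrestoBlue (5 h incubation, absorbance at 570 nm) and checked by light microscopy for morphology.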

[8] = Cytotoxicity against Swiss Webster mouse cardiac cells assessed as reduction in cell viability after 24 hrs by light microscopic analysis; type: cell-based, Cardiac Muscle Cell; details: read-out: LC50; outline: as §3
Trypanosoma cruzi [9] = assay: Antitrypanosomal activity against Trypanosoma cruzi Tulahuen trypomastigote forms infected in mouse L929 cells assessed as reduction in parasite load after 96 hrs by beta-galactosidase reporter gene assay; type: functional, organism-based; details: L929, 96 h
Outline: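 L929 cells infected 2 h with tissue culture-derived Tulahuen β-galactosidase trypomastigotes (10:1 parasite/host cell), rinsed with saline, and left 48 h at 37℃. Increasing non-toxic concentrations applied for 96 h. Absorbance read at 570 nm, % growth inhibition versus untreated cells, EC50 derived; mean ± SD. DMSO not above 0.6 %.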

[10] = Selectivity index, ratio of LC50 for Swiss Webster mouse cardiac cells by prestoblue assay to EC50 for bloodstream trypomastigote stage of Trypanosoma cruzi Y measured after 24 hrs; type: toxicity; details: read-out: Selectivity Index
Outline: (§4)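 The ratio is cardiac-cell LC50 (24 h) over the 24 h EC50 against Y-strain bloodstream trypomastigotes. Trypomastigotes (5x10^6/mL) were exposed to 0-50 µM at 37°C in RPMI with 5% FBS. Surviving parasites were counted in a Neubauer chamber, and the EC50 is the concentration halving the parasite number.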

[11] = Selectivity index, ratio of LC50 for Swiss Webster mouse cardiac cells by light microscopic analysis to EC50 for bloodstream trypomastigote stage of Trypanosoma cruzi Y measured after 24 hrs; type: toxicity; details: read-out: Selectivity Index; outline: as §4
[12] = Cytotoxicity against mouse L929 cells assessed as reduction in cell viability after 96 hrs by light microscopic analysis; type: cell-based; details: read-out: LC50; outline: as §1
Trypanosoma cruzi [13] = assay: Antitrypanosomal activity against bloodstream trypomastigote stage of Trypanosoma cruzi Y infected in Swiss Webster mouse assessed as reduction in parasitemia at 20 mg/kg, ip administered daily on day 5 to 9 post infection relative to control; type: functional
Outline: (§5)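 Male Swiss Webster mice (18–20 g) infected i.p. with 10^4 Y strain bloodstream trypomastigotes. Treatment given days 5–9 post infection: test compound i.p. 5–20 mg/kg/day (0.1 mL, DMSO then 20% Trappsol) or Bz 100 mg/kg/day p.o. (3% Tween 80 in water). Controls infected, vehicle only. Parasitemia counted by Pizzi-Brener in 5 µL tail blood; mortality checked daily to 30 days post treatment.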

Trypanosoma cruzi [14] = assay: Antitrypanosomal activity against bloodstream trypomastigote stage of Trypanosoma cruzi Y infected in Swiss Webster mouse assessed as reduction in parasitemia at 5 mg/kg, ip administered daily on day 5 to 9 post infection relative to control; type: functional; outline: as §5
Trypanosoma cruzi [15] = assay: Antitrypanosomal activity against bloodstream trypomastigote stage of Trypanosoma cruzi Y infected in Swiss Webster mouse assessed as increase in mouse survival at 5 to 20 mg/kg, ip administered daily on day 5 to 9 measured daily until 30 days post dose relative to control; type: functional, organism-based; outline: as §5
Trypanosoma cruzi [16] = assay: Antitrypanosomal activity against bloodstream trypomastigote stage of Trypanosoma cruzi Y infected in Swiss Webster mouse assessed as reduction in parasitemia at 10 mg/kg, ip administered daily on day 5 to 9 post infection relative to control; type: functional; outline: as §5
[17] = biological target: Sterol 14-alpha demethylase (Trypanosoma cruzi (strain CL Brener)) (UniProt Q7Z1V1); assay: Inhibition of recombinant Trypanosoma cruzi Tulahuen CYP51 expressed in Escherichia coli JM109 cell membranes assessed as residual activity at 0.0165 uM by fluorescence based analysis (reference value: 100%)
Outline: (§6)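 Fluorescence-based functional assay using recombinant T. cruzi (Tulahuen) CYP51. […] Residual activity was measured across a concentration series and fitted to a curve to give the IC50.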

[18] = biological target: Sterol 14-alpha demethylase (Trypanosoma cruzi (strain CL Brener)) (UniProt Q7Z1V1); assay: Inhibition of recombinant Trypanosoma cruzi Tulahuen CYP51 expressed in Escherichia coli JM109 cell membranes assessed as residual activity at 0.00165 uM by fluorescence based analysis (reference value: 100%); outline: as §6
[19] = biological target: Sterol 14-alpha demethylase (Trypanosoma cruzi (strain CL Brener)) (UniProt Q7Z1V1); assay: Inhibition of recombinant Trypanosoma cruzi Tulahuen CYP51 expressed in Escherichia coli JM109 cell membranes assessed as residual activity at 0.17 uM by fluorescence based analysis (reference value: 100%); outline: as §6
[20] = biological target: Sterol 14-alpha demethylase (Trypanosoma cruzi (strain CL Brener)) (UniProt Q7Z1V1); assay: Inhibition of recombinant Trypanosoma cruzi Tulahuen CYP51 expressed in Escherichia coli JM109 cell membranes assessed as residual activity at 0.5 uM by fluorescence based analysis (reference value: 100%); outline: as §6
[21] = biological target: Sterol 14-alpha demethylase (Trypanosoma cruzi (strain CL Brener)) (UniProt Q7Z1V1); assay: Inhibition of recombinant Trypanosoma cruzi Tulahuen CYP51 expressed in Escherichia coli JM109 cell membranes assessed as residual activity at 0.0005 uM by fluorescence based analysis (reference value: 100%); outline: as §6
[22] = biological target: Sterol 14-alpha demethylase (Trypanosoma cruzi (strain CL Brener)) (UniProt Q7Z1V1); assay: Inhibition of recombinant Trypanosoma cruzi Tulahuen CYP51 expressed in Escherichia coli JM109 cell membranes assessed as residual activity at 0.05 uM by fluorescence based analysis (reference value: 100%); outline: as §6
[23] = biological target: Sterol 14-alpha demethylase (Trypanosoma cruzi (strain CL Brener)) (UniProt Q7Z1V1); assay: Inhibition of recombinant Trypanosoma cruzi Tulahuen CYP51 expressed in Escherichia coli JM109 cell membranes assessed as residual activity at 0.005 uM by fluorescence based analysis (reference value: 100%); outline: as §6
Trypanosoma cruzi [24] = assay: Trypanocidal activity against Trypanosoma cruzi Sylvio X10/7 intracellular amastigotes forms measured every 24 hrs for 96 hrs by time-kill assay; type: functional
Trypanosoma cruzi [25] = assay: Trypanocidal activity against Trypanosoma cruzi Sylvio X10/7 intracellular amastigotes forms assessed as inhibition of maximum parasite growth measured every 24 hrs for 96 hrs by time-kill assay relative to control; type: functional

Sequence of Sterol 14-alpha demethylase (Trypanosoma cruzi (strain CL Brener)) (Q7Z1V1 whole entry, looked up): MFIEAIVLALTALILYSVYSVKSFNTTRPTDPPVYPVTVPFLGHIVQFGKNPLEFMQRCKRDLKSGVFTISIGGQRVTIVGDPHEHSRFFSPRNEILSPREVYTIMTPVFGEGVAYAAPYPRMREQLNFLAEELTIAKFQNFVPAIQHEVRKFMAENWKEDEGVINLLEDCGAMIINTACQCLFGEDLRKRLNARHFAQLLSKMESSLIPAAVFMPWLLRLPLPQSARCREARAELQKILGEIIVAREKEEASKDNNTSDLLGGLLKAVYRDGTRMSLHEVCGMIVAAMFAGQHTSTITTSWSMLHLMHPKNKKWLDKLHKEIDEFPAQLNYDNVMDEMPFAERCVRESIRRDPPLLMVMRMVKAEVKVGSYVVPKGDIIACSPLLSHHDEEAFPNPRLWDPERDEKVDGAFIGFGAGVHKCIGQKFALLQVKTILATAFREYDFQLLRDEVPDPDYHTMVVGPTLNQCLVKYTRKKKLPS

C=CCOc1ccc([C@H]2S[C@@H](C)C(=O)Nc3[nH]nc(C)c32)cc1
Activity (Trypanosoma cruzi [1]): 0%

Cc1ccccc1COc1ccc([C@H]2S[C@@H](C)C(=O)Nc3[nH]nc(C)c32)cc1
CC50 at 96 h [2]: 111 µM | selectivity ratio [3]: 50.4 | EC50 (Trypanosoma cruzi [4]): > 50 µM | Activity (Trypanosoma cruzi [1]): 69.14% | selectivity ratio [5]: 50.4 | EC50 (Trypanosoma cruzi [6]): 38.6 µM | CC50 at 24 h [7]: > 200 µM | CC50 at 24 h [8]: > 200 µM | EC50 (Trypanosoma cruzi [9]): 2.2 µM | selectivity ratio at 24 h [10]: > 5.2 | selectivity ratio at 24 h [11]: > 5.2 | CC50 at 96 h [12]: 111 µM

Cc1n[nH]c2c1[C@@H](c1ccc(OCc3cccc(F)c3)cc1)S[C@@H](C)C(=O)N2
CC50 at 96 h [2]: 103 µM | selectivity ratio [3]: 19.4 | EC50 (Trypanosoma cruzi [4]): > 50 µM | Activity (Trypanosoma cruzi [1]): 70.68% | selectivity ratio [5]: 19.4 | EC50 (Trypanosoma cruzi [6]): 47 µM | CC50 at 24 h [7]: 94 µM | CC50 at 24 h [8]: 94 µM | EC50 (Trypanosoma cruzi [9]): 5.32 µM | selectivity ratio at 24 h [10]: 3.71 | selectivity ratio at 24 h [11]: 3.71 | CC50 at 96 h [12]: 103 µM

Cc1n[nH]c2c1[C@@H](c1ccc(OCc3ccc(Cl)cc3)cc1)S[C@@H](C)C(=O)N2
Activity (Trypanosoma cruzi [1]): 14.88%

Cc1n[nH]c2c1[C@@H](c1ccc(OC(C)C)cc1)S[C@@H](C)C(=O)N2
Activity (Trypanosoma cruzi [1]): 0%

COc1cc([C@H]2S[C@@H](C)C(=O)Nc3[nH]nc(C)c32)ccc1OCc1cccc(Cl)c1
Activity (Trypanosoma cruzi [1]): 39.94%

COc1cc([C@H]2S[C@@H](C)C(=O)Nc3[nH]nc(C)c32)ccc1OCc1cccc(C)c1
Activity (Trypanosoma cruzi [1]): 25.05%

Cc1cccc(COc2ccc([C@H]3S[C@@H](C)C(=O)Nc4[nH]nc(C)c43)cc2)c1
CC50 at 96 h [2]: 98.9 µM | Activity (Trypanosoma cruzi [13]): inactive | selectivity ratio [3]: 36.6 | EC50 (Trypanosoma cruzi [4]): > 50 µM | Activity (Trypanosoma cruzi [1]): 89.25% | Activity (Trypanosoma cruzi [14]): inactive | selectivity ratio [5]: 36.6 | EC50 (Trypanosoma cruzi [6]): 20.6 µM | CC50 at 24 h [7]: 66 µM | CC50 at 24 h [8]: 66 µM | Activity (Trypanosoma cruzi [15]): inactive | EC50 (Trypanosoma cruzi [9]): 2.7 µM | selectivity ratio at 24 h [10]: 3.2 | selectivity ratio at 24 h [11]: 3.2 | CC50 at 96 h [12]: 98.9 µM | Activity (Trypanosoma cruzi [16]): inactive

CC[C@@H]([C@H](C)O)n1ncn(-c2ccc(N3CCN(c4ccc(OC[C@@H]5CO[C@@](Cn6cncn6)(c6ccc(F)cc6F)C5)cc4)CC3)cc2)c1=O
Activity [17]: 71.9% | Activity [18]: 98.4% | Activity [19]: 0% | Activity [20]: 0% | Activity [21]: 100% | Activity [22]: 32% | Activity [23]: 92.8%

CCCOc1ccc([C@H]2S[C@@H](C)C(=O)Nc3[nH]nc(C)c32)cc1
Activity (Trypanosoma cruzi [1]): 0%

Cc1n[nH]c2c1[C@@H](c1ccc(OCc3ccccc3F)cc1)S[C@@H](C)C(=O)N2
CC50 at 96 h [2]: > 200 µM | selectivity ratio [3]: > 38 | EC50 (Trypanosoma cruzi [4]): > 50 µM | Activity (Trypanosoma cruzi [1]): 63.64% | selectivity ratio [5]: > 38 | EC50 (Trypanosoma cruzi [6]): > 50 µM | CC50 at 24 h [7]: > 200 µM | CC50 at 24 h [8]: > 200 µM | EC50 (Trypanosoma cruzi [9]): 5.3 µM | selectivity ratio at 24 h [10]: > 4 | selectivity ratio at 24 h [11]: > 4 | CC50 at 96 h [12]: > 200 µM

CC1CS(=O)(=O)CCN1/N=C/c1ccc([N+](=O)[O-])o1 (stereo unspecified) [NIFURTIMOX]
MIC (Trypanosoma cruzi [24]): 5 µM (≈ 1.44 µg/mL) | Imax (Trypanosoma cruzi [25]): 103%

COc1cc([C@H]2S[C@@H](C)C(=O)Nc3[nH]nc(C)c32)ccc1OCc1ccccc1
Activity (Trypanosoma cruzi [1]): 12.02%

COc1cc([C@H]2S[C@@H](C)C(=O)Nc3[nH]nc(C)c32)ccc1OCc1ccc(Cl)cc1
CC50 at 96 h [2]: 50.6 µM | selectivity ratio [3]: 4.7 | EC50 (Trypanosoma cruzi [4]): > 50 µM | Activity (Trypanosoma cruzi [1]): 53.94% | selectivity ratio [5]: 4.7 | EC50 (Trypanosoma cruzi [6]): 39.4 µM | EC50 (Trypanosoma cruzi [9]): 10.8 µM | CC50 at 96 h [12]: 50.6 µM

Cc1ccc(COc2ccc([C@H]3S[C@@H](C)C(=O)Nc4[nH]nc(C)c43)cc2)cc1
Activity (Trypanosoma cruzi [1]): 0%

COc1cc([C@H]2S[C@@H](C)C(=O)Nc3[nH]nc(C)c32)ccc1OCc1ccc(C)cc1
Activity (Trypanosoma cruzi [1]): 1.98%

COc1cc([C@H]2S[C@@H](C)C(=O)Nc3[nH]nc(C)c32)ccc1OCc1ccccc1Cl
Activity (Trypanosoma cruzi [1]): 27.88%

Cc1n[nH]c2c1[C@@H](c1ccc(OCc3ccc(F)cc3)cc1)S[C@@H](C)C(=O)N2
Activity (Trypanosoma cruzi [1]): 32.42%

COc1cc([C@H]2S[C@@H](C)C(=O)Nc3[nH]nc(C)c32)ccc1OCc1ccccc1C
Activity (Trypanosoma cruzi [1]): 16.43%
